Results: ChEMBL document CHEMBL4033663, “Design, combinatorial synthesis and biological evaluations of novel 3-amino-1'-((1-aryl-1H-1,2,3-triazol-5-yl)methyl)-2'-oxospiro[benzo[a] pyrano[2,3-c]phenazine-1,3'-indoline]-2-carbonitrile antitumor hybrid molecules” (Eur J Med Chem, 2017)
pIC50: −log10 of the molar value. Active and inactive are the calls of the source. The rule behind the calls is not given here.

Assays:
HepG2 = assay: Antiproliferative activity against human HepG2 cells after 48 hrs by MTT assay; assay type: functional, cell-based; settings: HepG2, 48 h
A549 [1] = assay: Antiproliferative activity against human A549 cells after 48 hrs by MTT assay; assay type: functional, cell-based; settings: A549, 48 h
MCF7 = assay: Antiproliferative activity against human MCF7 cells after 48 hrs by MTT assay; assay type: functional, cell-based; settings: MCF7, 48 h
HCT-116 = assay: Antiproliferative activity against human HCT116 cells after 48 hrs by MTT assay; assay type: functional, cell-based; settings: HCT-116, 48 h
L02 = assay: Antiproliferative activity against human L02 cells after 48 hrs by MTT assay; assay type: cell-based; settings: L02, 48 h
HUVEC = assay: Antiproliferative activity against human HUVEC cells after 48 hrs by MTT assay; assay type: cell-based
[2] = Drug uptake in mitochondria of human A549 cells at 2 to 8 uM after 30 mins by MitoTracker Red CMXRos dye-based confocal microscopic analysis; assay type: ADME, cell-based; settings: a549, 0.5 h
In short: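 Live A549 cells were grown for 2 days in confocal dishes. They were then incubated with compound and MitoTracker Red CMXRos in culture medium for 30 min, and localization was imaged by laser-scanning confocal microscopy.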

A549 [3] = assay: Induction of reactive oxygen species generation in human A549 cells by MitoSOX Red dye-based FACS analysis; assay type: functional, cell-based
In short: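 Treated A549 cells were stained with a kit dye that distinguishes ROS(−) and ROS(+) populations. Percentages of each population were measured by flow cytometry.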

A549 [4] = assay: Cell cycle arrest in human A549 cells assessed as accumulation at S-phase at 3 uM after 24 hrs by propidium iodide staining-based FACS analysis (reference value: 17.8 %); assay type: functional
A549 [5] = assay: Cell cycle arrest in human A549 cells assessed as accumulation at S-phase at 6 uM after 24 hrs by propidium iodide staining-based FACS analysis (reference value: 17.8 %); assay type: functional
A549 [6] = assay: Cell cycle arrest in human A549 cells assessed as accumulation at S-phase at 12 uM after 24 hrs by propidium iodide staining-based FACS analysis (reference value: 17.8 %); assay type: functional
A549 [7] = assay: Up regulation of p53 expression in human A549 cells at 3 to 12 uM after 24 hrs by Western blot analysis; assay type: functional, cell-based
In short: (§1)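 A549 cells (3 × 10^5 per dish) were treated for 24 h and lysed in RIPA buffer; protein was measured by BCA. Lysates were run on 12% SDS-PAGE and blotted to nitrocellulose. Blots were blocked in 5% non-fat milk for 2 h at room temperature, then incubated with primary antibodies in TBST overnight at 4 °C. ECL detection was used, with bands normalized to β-actin (mean ± SD, three experiments).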

A549 [8] = assay: Up regulation of p21 expression in human A549 cells at 3 to 12 uM after 24 hrs by Western blot analysis; assay type: functional, cell-based; in short: as §1
A549 [9] = assay: Down regulation of cyclin E expression in human A549 cells after 24 hrs by Western blot analysis; assay type: functional, cell-based; in short: as §1
A549 [10] = assay: Down regulation of CDK2 expression in human A549 cells after 24 hrs by Western blot analysis; assay type: functional, cell-based; in short: as §1
A549 [11] = assay: Effect on cyclin B expression in human A549 cells at 3 to 12 uM after 24 hrs by Western blot analysis; assay type: functional, cell-based; in short: as §1
A549 [12] = assay: Effect on cyclin D expression in human A549 cells at 3 to 12 uM after 24 hrs by Western blot analysis; assay type: functional, cell-based; in short: as §1
A549 [13] = assay: Effect on CDK1 expression in human A549 cells at 3 to 12 uM after 24 hrs by Western blot analysis; assay type: functional, cell-based; in short: as §1
A549 [14] = assay: Induction of apoptosis in human A549 cells assessed as increase in Bax/Bcl-2 ratio after 24 hrs by Western blot analysis; assay type: functional, cell-based; in short: as §1
A549 [15] = assay: Induction of apoptosis in human A549 cells assessed as increase in cleaved caspase-3 level at 3 to 12 uM after 24 hrs by Western blot analysis; assay type: functional, cell-based; in short: as §1
A549 [16] = assay: Induction of apoptosis in human A549 cells assessed as increase in cleaved caspase-9 level at 3 to 12 uM after 24 hrs by Western blot analysis; assay type: functional, cell-based; in short: as §1
A549 [17] = assay: Induction of apoptosis in human A549 cells assessed as early apoptotic cells at 3 uM after 24 hrs by Annexin V-APC/7-AAD staining-based FACS analysis (reference value: 5.82%); assay type: functional
A549 [18] = assay: Induction of apoptosis in human A549 cells assessed as late apoptotic cells at 3 uM after 24 hrs by Annexin V-APC/7-AAD staining-based FACS analysis (reference value: 0.01%); assay type: functional
A549 [19] = assay: Induction of apoptosis in human A549 cells assessed as necrotic cells at 3 uM after 24 hrs by Annexin V-APC/7-AAD staining-based FACS analysis (reference value: 0.032%); assay type: functional
A549 [20] = assay: Induction of apoptosis in human A549 cells assessed as viable cells at 3 uM after 24 hrs by Annexin V-APC/7-AAD staining-based FACS analysis (reference value: 94.1%); assay type: functional; settings: A549, 24 h, read-out: Activity
A549 [21] = assay: Induction of apoptosis in human A549 cells assessed as early apoptotic cells at 6 uM after 24 hrs by Annexin V-APC/7-AAD staining-based FACS analysis (reference value: 5.82%); assay type: functional
A549 [22] = assay: Induction of apoptosis in human A549 cells assessed as late apoptotic cells at 6 uM after 24 hrs by Annexin V-APC/7-AAD staining-based FACS analysis (reference value: 0.01%); assay type: functional
A549 [23] = assay: Induction of apoptosis in human A549 cells assessed as necrotic cells at 6 uM after 24 hrs by Annexin V-APC/7-AAD staining-based FACS analysis (reference value: 0.032%); assay type: functional
A549 [24] = assay: Induction of apoptosis in human A549 cells assessed as viable cells at 6 uM after 24 hrs by Annexin V-APC/7-AAD staining-based FACS analysis (reference value: 94.1%); assay type: functional; settings: A549, 24 h, read-out: Activity
A549 [25] = assay: Induction of apoptosis in human A549 cells assessed as early apoptotic cells at 12 uM after 24 hrs by Annexin V-APC/7-AAD staining-based FACS analysis (reference value: 5.82%); assay type: functional
A549 [26] = assay: Induction of apoptosis in human A549 cells assessed as late apoptotic cells at 12 uM after 24 hrs by Annexin V-APC/7-AAD staining-based FACS analysis (reference value: 0.01%); assay type: functional
A549 [27] = assay: Induction of apoptosis in human A549 cells assessed as necrotic cells at 12 uM after 24 hrs by Annexin V-APC/7-AAD staining-based FACS analysis (reference value: 0.032%); assay type: functional
A549 [28] = assay: Induction of apoptosis in human A549 cells assessed as viable cells at 12 uM after 24 hrs by Annexin V-APC/7-AAD staining-based FACS analysis (reference value: 94.1%); assay type: functional; settings: A549, 24 h, read-out: Activity

For `N#CC1=C(N)Oc2c(N)cc3nc4ccccc4nc3c2C12C(=O)N(Cc1cnnn1-c1cccc(C(F)(F)F)c1)c1ccccc12` (stereo not drawn), the pIC50 (HepG2) was 4.80, the pIC50 (A549 [1]) was 5.27 and the pIC50 (MCF7) was 4.50. It also gave a pIC50 (HCT-116) of 4.72, a pIC50 (L02) of 4.42 and a pIC50 (HUVEC) of less than 4.30. The Drug uptake [2] was “Active”, the Activity (A549 [3]) was “Dose-dependent effect” and the Activity (A549 [4]) was 30.5%. The Activity (A549 [5]) was 41.7%, the Activity (A549 [6]) was 51.1% and the Activity (A549 [7]) was “Active”. The Activity (A549 [8]) was “Active”, the Activity (A549 [9]) was “Dose-dependent effect” and the Activity (A549 [10]) was “Dose-dependent effect”. The Activity (A549 [11]) was “inactive”, the Activity (A549 [12]) was “inactive” and the Activity (A549 [13]) was “inactive”. The Activity (A549 [14]) was “Dose-dependent effect”, the Activity (A549 [15]) was “Active” and the Activity (A549 [16]) was “Active”. The Activity (A549 [17]) was 8.89%, the Activity (A549 [18]) was 0.031% and the Activity (A549 [19]) was 0.052%. For the same compound, the viability at 3 µM (A549 [20]) was 91%, the Activity (A549 [21]) was 11.2% and the Activity (A549 [22]) was 0.053%. It also gave an Activity (A549 [23]) of 0.127%, a viability at 6 µM (A549 [24]) of 88.6% and an Activity (A549 [25]) of 38.5%. For the same compound, the Activity (A549 [26]) was 2.32%, the Activity (A549 [27]) was 3.21% and the viability at 12 µM (A549 [28]) was 55.9%.
